High-throughput results deposited in PubChem by several laboratories.
Hits are enriched below; roughly 2.3% of the tested compounds scored in any of these assays.
TRPC6 activator: mouse TRPC6 channel activation. B-score at 10 µM. Q61143. 310,000 compounds, 0.13% hits. HEK293-TRPC6 membrane potential dye fluorescence; stronger effect = higher value;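 active = B-score of the integrated fluorescence ratio above library mean plus 3 SD, and starting fluorescence ratio within library mean plus 5 SD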;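 note: higher score means more depolarization so channel activation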
Target sequence (Q61143 whole entry, looked up): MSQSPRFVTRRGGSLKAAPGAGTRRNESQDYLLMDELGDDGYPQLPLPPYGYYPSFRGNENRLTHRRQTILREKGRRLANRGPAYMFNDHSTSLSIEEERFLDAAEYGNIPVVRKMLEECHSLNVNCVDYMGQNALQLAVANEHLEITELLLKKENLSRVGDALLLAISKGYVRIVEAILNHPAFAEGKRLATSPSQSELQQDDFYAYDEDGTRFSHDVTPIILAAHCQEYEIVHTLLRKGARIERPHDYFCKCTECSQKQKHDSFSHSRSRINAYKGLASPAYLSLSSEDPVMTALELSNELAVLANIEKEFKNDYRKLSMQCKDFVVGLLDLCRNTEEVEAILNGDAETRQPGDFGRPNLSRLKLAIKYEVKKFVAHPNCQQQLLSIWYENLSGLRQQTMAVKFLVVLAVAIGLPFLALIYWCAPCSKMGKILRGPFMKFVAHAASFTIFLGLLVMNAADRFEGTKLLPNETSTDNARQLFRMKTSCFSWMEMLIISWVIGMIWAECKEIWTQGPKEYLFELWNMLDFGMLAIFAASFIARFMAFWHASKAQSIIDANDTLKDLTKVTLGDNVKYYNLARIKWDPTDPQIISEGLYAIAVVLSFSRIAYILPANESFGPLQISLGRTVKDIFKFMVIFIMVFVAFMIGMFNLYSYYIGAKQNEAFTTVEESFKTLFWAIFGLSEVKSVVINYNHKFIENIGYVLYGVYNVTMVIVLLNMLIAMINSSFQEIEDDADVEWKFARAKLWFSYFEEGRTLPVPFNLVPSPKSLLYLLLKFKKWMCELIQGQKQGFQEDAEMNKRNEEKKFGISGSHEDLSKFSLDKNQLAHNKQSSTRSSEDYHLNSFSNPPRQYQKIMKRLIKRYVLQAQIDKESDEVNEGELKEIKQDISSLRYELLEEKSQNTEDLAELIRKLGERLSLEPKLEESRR
TRPC4 block: blocks the mouse TRPC4 cation channel. Q9QUQ5. HEK293 TRPC4beta/mu-opioid, DAMGO-evoked Fluo4 calcium flux; stronger effect = lower value. B-score at 10 µM. 300,000 compounds, 0.39% hits. AID 2247;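 active = B-score over 3 SD under the library average, no early fluorescence shift, positive overall ratio signal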
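Assay system: TRPC4beta/mu-opioid receptor HEK293 cell line; compound dosing: single concentration per test compound; detection: Fluo4 Ca2+ flux fluorescence; evaluation: per-well B score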
TRPC4 potent: allosteric potentiators of mouse TRPC4 channel; Q9QUQ5; HEK293 TRPC4beta/mu-opioid, DAMGO EC20, Fluo-4 Ca2+ flux; stronger effect = higher value; B-score at 10 µM; 310,000 compounds, 0.42% hits; AID 2227;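 active = B-score of calcium response area above 5 SD of library B-scores, with initial fluorescence ratio within 5 SD of library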;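 note: B-score of integrated fluorescence ratio over time as area under calcium response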
TRPC4 act: activators of mouse TRPC4 channel; HEK293 TRPC4beta/mu-opioid, Fluo4 calcium fluorescence; stronger effect = higher value; 310,000 compounds, 0.49% hits; Q9QUQ5; B-score at 10 µM;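 active = B-score above 5 SD of library B-scores, and initial fluorescence ratio not above library mean plus 5 SD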;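 note: positive B-score marks a calcium rise read as TRPC4 activation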
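Assay system: HEK293 stable line with TRPC4beta plus mu-opioid receptor; schedule: 45 min room-temperature Fluo4 loading, 110 s read; technique: kinetic Fluo4 calcium fluorescence; evaluation: integrated baseline-normalised fluorescence ratio, converted to per-well B score; controls: buffer (low) and maximal DAMGO (high)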
Yeast superoxide: yeast age-related superoxide inhibition as caloric restriction mimetic; superoxide response (% of plate mean), % at 10 µM; 330,000 compounds, 0.18% hits; AID 2690; S. cerevisiae aged cells, superoxide DHE fluorescence; stronger effect = lower value;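 active = superoxide response under a set limit, about three screen SD below normal, cut at about 65% in these data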;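 note: yeast aged for seven days with compound at 30 °C before DHE staining; 100% = average MFI of all compound-treated wells on the plate with controls excluded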
TRPC6 inh: mouse TRPC6 channel inhibition; 310,000 compounds, 1.1% hits; Q61143; B-score at 10 µM; AID 2553; HEK293-TRPC6, membrane potential dye, ACh-evoked depolarization; stronger effect = lower value;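 active = B-score under library mean minus 3 SD, initial fluorescence not abnormally high, positive integrated signal ratio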;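 note: B-score derived from integrated fluorescence ratio over the kinetic read; more negative B-score means stronger inhibition of depolarization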
HEK293 MPD ctr: counter-screen for TRPC6 modulators: effect in parental HEK293 cells | shares compounds with TRPC6 inh | membrane potential dye fluorescence | membrane potential signal change, % at 10 µM | 2,400 compounds, 51% hits | AID 488924;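 active = membrane potential signal moves up or down beyond 5 SD from buffer-only wells, on both duplicate plates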
HEK293 MPD ctr 2: second counter-screen for TRPC6 modulators: effect in parental HEK293 cells; 2,400 compounds, 14% hits; inhibition, % at 10 µM; membrane potential dye fluorescence; after compound, maximal acetylcholine stimulation; shares compounds with TRPC6 inh; AID 488926;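 active = membrane potential signal drops by more than 5 SD from the mean control signal, in both duplicate plates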;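 note: plate controls were acetylcholine ECmax control wells for no effect and buffer only wells for full effect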
TRPC4 ctr mod: tests whether TRPC6 modulators also affect mouse TRPC4; HEK293 TRPC4/mu-opioid, membrane potential fluorescence; percent change from control (negative = decrease, positive = increase), % at 10 µM; shares compounds with TRPC6 inh; 2,400 compounds, 69% hits;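 active = membrane potential signal moved up or down beyond 5 SD of buffer control wells, in both duplicate plates, actives on both sides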;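 note: plate controls were assay buffer wells for no effect and DAMGO maximal-effect wells for full effect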
TRPC4 ctr inh 2: second selectivity test of TRPC6 modulators against mouse TRPC4 | HEK293 TRPC4/mu-opioid, membrane potential dye fluorescence; stimulated with maximal-effect DAMGO | AID 488928 | shares compounds with TRPC6 inh | 2,400 compounds, 55% hits | inhibition, % at 10 µM;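 active = drop in membrane potential signal beyond 5 SD of the control wells in both duplicate plates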;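 note: TRPC4 counter screen for TRPC6 hits run under conditions tuned for TRPC6 not TRPC4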
TRPC6 inh conf: confirmation of mouse TRPC6 inhibitors; shares compounds with TRPC6 inh; 3,300 compounds, 43% hits; inhibition, % at 10 µM; AID 488960; HEK293-TRPC6, membrane potential dye, ACh-evoked depolarization;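 active = fluorescence ratio falls more than 5 SD below the full-stimulation control mean, in both duplicate runs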;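 note: integrated fluorescence ratio of peak minus minimum over baseline after agonist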
TRPC6 act conf: mouse TRPC6 activator confirmation; shares compounds with TRPC6 inh; HEK293-TRPC6 membrane potential dye fluorescence, FDSS; activation, % at 10 µM; 2,800 compounds, 11% hits;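 active = ratio signal rise beyond 5 SD above unstimulated control wells' mean, seen in both duplicate runs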;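 note: plate controls were buffer EC0 wells for no effect and acetylcholine ECmax response for full effect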
* hit, by the source's call.

What do the screens show for `O=C(O)c1nccnc1C(=O)Nc1ccc(S(=O)(=O)N2CCOCC2)cc1`?
TRPC6 activator: inactive; TRPC4 block: inactive; TRPC4 potent: inactive; TRPC4 act: inactive; Yeast superoxide: 103; TRPC6 inh: inactive

What do the screens show for `Fc1cccc(CCN2CCNC[C@@H]2Cc2ccccc2)c1`?
TRPC6 activator: inactive; TRPC4 block: inactive; TRPC4 potent: inactive; TRPC4 act: inactive; Yeast superoxide: 102; TRPC6 inh: -5.4*; HEK293 MPD ctr: inactive; HEK293 MPD ctr 2: inactive; TRPC4 ctr mod: inactive; TRPC4 ctr inh 2: 39%*; TRPC6 inh conf: inactive; TRPC6 act conf: inactive

What do the screens show for `CS(=O)(=O)N(CC(O)Cn1c2ccccc2c2ccccc21)c1ccccc1` (stereo not given)?
TRPC6 activator: inactive; TRPC4 block: inactive; TRPC4 potent: inactive; TRPC4 act: inactive; Yeast superoxide: 114; TRPC6 inh: inactive

Results for COCCCNC(=S)N1CCCN(c2nc3cc(C)c(C)cc3cc2C#N)CC1 ?
TRPC6 activator: inactive; TRPC4 block: inactive; TRPC4 potent: inactive; TRPC4 act: inactive; Yeast superoxide: 104; TRPC6 inh: -5.2*; HEK293 MPD ctr: inactive; HEK293 MPD ctr 2: inactive; TRPC4 ctr mod: inactive; TRPC4 ctr inh 2: inactive; TRPC6 inh conf: 60%*

Results for COc1ccc(-n2c(O)c(/C=N/NS(=O)(=O)c3ccc(C)cc3)c3ccccc3c2=O)cc1OC ?
TRPC6 activator: 29*; TRPC4 block: inactive; TRPC4 potent: inactive; TRPC4 act: inactive; Yeast superoxide: 95; TRPC6 inh: inactive; HEK293 MPD ctr: 242%*; HEK293 MPD ctr 2: inactive; TRPC4 ctr mod: 11%*; TRPC4 ctr inh 2: inactive; TRPC6 inh conf: inactive; TRPC6 act conf: 96%*

What do the screens show for `COc1cc2c(cc1NC(=O)Nc1ccc(C)cc1)oc1ccccc12`?
TRPC6 activator: inactive; TRPC4 block: inactive; TRPC4 potent: inactive; TRPC4 act: inactive; Yeast superoxide: 95; TRPC6 inh: inactive

What do the screens show for `CN(C)CCCN(C(=O)c1ccc(S(=O)(=O)N(C)C)cc1)c1nc2cc3c(cc2s1)OCO3`?
TRPC6 activator: inactive; TRPC4 block: inactive; TRPC4 potent: inactive; TRPC4 act: inactive; Yeast superoxide: 113; TRPC6 inh: -5*; HEK293 MPD ctr: inactive; HEK293 MPD ctr 2: inactive; TRPC4 ctr mod: -14%*; TRPC4 ctr inh 2: 55%*; TRPC6 inh conf: inactive; TRPC6 act conf: inactive

Results for CC(=O)NCc1nc2ccccc2n1Cc1ccccc1F ?
TRPC6 activator: inactive; TRPC4 block: inactive; TRPC4 potent: inactive; TRPC4 act: inactive; Yeast superoxide: 105; TRPC6 inh: inactive

How did CN1CCc2c(sc3c2c(=O)n(-c2ccc(Cl)cc2)c2nncn32)C1 do in these assays?
TRPC6 activator: inactive; TRPC4 block: inactive; TRPC4 potent: inactive; TRPC4 act: inactive; Yeast superoxide: 88; TRPC6 inh: -5.1*; HEK293 MPD ctr: -106%*; HEK293 MPD ctr 2: inactive; TRPC4 ctr mod: -21%*; TRPC4 ctr inh 2: inactive; TRPC6 inh conf: inactive; TRPC6 act conf: inactive

Results for O=C(COc1ccccc1)NCC(c1ccco1)N1CCN(c2ccccc2F)CC1 (stereo not given) ?
TRPC6 activator: inactive; TRPC4 block: inactive; TRPC4 potent: inactive; TRPC4 act: inactive; Yeast superoxide: 101; TRPC6 inh: -5.9*; HEK293 MPD ctr: 141%*; HEK293 MPD ctr 2: inactive; TRPC4 ctr mod: 32%*; TRPC4 ctr inh 2: 46%*; TRPC6 inh conf: 64%*

What do the screens show for `Cc1cc(NC(=O)CCC(=O)N(C2CC2)C2(C(=O)NC3CCCC3)CCC(C)CC2)no1` (stereo not given)?
TRPC6 activator: inactive; TRPC4 block: inactive; TRPC4 potent: inactive; TRPC4 act: inactive; Yeast superoxide: 89; TRPC6 inh: -5.1*; HEK293 MPD ctr: inactive; HEK293 MPD ctr 2: inactive; TRPC4 ctr mod: 18%*; TRPC4 ctr inh 2: inactive; TRPC6 inh conf: inactive

How did CC(=O)N1CCN(c2ccc(C(N)=O)cc2[N+](=O)[O-])CC1 do in these assays?
TRPC6 activator: inactive; TRPC4 block: inactive; TRPC4 potent: inactive; TRPC4 act: inactive; Yeast superoxide: 109; TRPC6 inh: inactive

How did O=C(NC1CC1)C1CCN(C2CCN(C(=O)CCOc3ccccc3)CC2)CC1 do in these assays?
TRPC6 activator: 30*; TRPC4 block: inactive; TRPC4 potent: inactive; TRPC4 act: inactive; Yeast superoxide: 83; TRPC6 inh: inactive; HEK293 MPD ctr: 246%*; HEK293 MPD ctr 2: inactive; TRPC4 ctr mod: 76%*; TRPC4 ctr inh 2: inactive; TRPC6 inh conf: inactive; TRPC6 act conf: 66%*

What do the screens show for `CC1CCN(Cc2c(C(=O)N/N=C/c3cc(Cl)ccc3O)nnn2-c2nonc2N)CC1`?
TRPC6 activator: inactive; TRPC4 block: inactive; TRPC4 potent: inactive; TRPC4 act: inactive; Yeast superoxide: 98; TRPC6 inh: -5.5*; HEK293 MPD ctr: inactive; HEK293 MPD ctr 2: inactive; TRPC4 ctr mod: inactive; TRPC4 ctr inh 2: inactive; TRPC6 inh conf: inactive; TRPC6 act conf: inactive

What do the screens show for `CC(=O)NCCc1nc2ccccc2n1Cc1cc(C)ccc1C`?
TRPC6 activator: inactive; TRPC4 block: inactive; TRPC4 potent: inactive; TRPC4 act: inactive; Yeast superoxide: 99; TRPC6 inh: -5.1*; HEK293 MPD ctr: inactive; HEK293 MPD ctr 2: inactive; TRPC4 ctr mod: 17%*; TRPC4 ctr inh 2: inactive; TRPC6 inh conf: inactive; TRPC6 act conf: inactive

How did O=C(Oc1ccc(Cl)cc1)c1ccc(COC(=O)c2cnccn2)cc1 do in these assays?
TRPC6 activator: inactive; TRPC4 block: inactive; TRPC4 potent: inactive; TRPC4 act: inactive; Yeast superoxide: 106; TRPC6 inh: inactive
